Published values from different studies.
Protocols differ between the studies behind these lines.
Target: Serine/threonine-protein kinase STK11 (STK11, Homo sapiens, UniProt Q15831)
Sequence (Q15831 1-433, as in one of the studies): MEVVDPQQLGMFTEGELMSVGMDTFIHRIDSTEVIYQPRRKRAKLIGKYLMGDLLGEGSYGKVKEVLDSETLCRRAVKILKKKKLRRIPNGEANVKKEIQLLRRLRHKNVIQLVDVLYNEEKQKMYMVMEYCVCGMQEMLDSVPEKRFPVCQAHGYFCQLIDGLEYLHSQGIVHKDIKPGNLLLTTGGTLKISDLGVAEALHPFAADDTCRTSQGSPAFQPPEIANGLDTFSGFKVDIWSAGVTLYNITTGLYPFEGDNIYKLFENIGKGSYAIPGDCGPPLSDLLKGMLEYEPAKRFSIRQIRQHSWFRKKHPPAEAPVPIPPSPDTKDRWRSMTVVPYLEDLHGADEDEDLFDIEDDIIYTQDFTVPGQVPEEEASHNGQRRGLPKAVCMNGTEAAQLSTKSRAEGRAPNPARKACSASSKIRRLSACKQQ

SMILES	assay	conditions	remaining binding
CN(C)c1ncc(F)c(-c2cnn3ncccc23)n1	binding	1 µM	100%
C[C@@H]1CN(c2ccc3ncc(-c4ccc5[nH]nc(C6CC6)c5c4)n3n2)C[C@H](C)O1	binding, competition with immobilised ligand	0.5 µM	94%
CS(=O)(=O)N1CCCC(NC(=O)[C@H](CCC2CCCCC2)NC(=O)c2ccc(CNc3ncnc4c3nnn4-c3ccccc3)cc2)C1 (stereo partly shown)	cell-free assay, competition with immobilised ligand	0.1 µM	100%
c1cnn2ncc(-c3ccnc(N4CCC45COC5)n3)c2c1	binding	1 µM	84%
O=C(Nc1c[nH]nc1C(=O)NC1CCNCC1)c1cc(F)cc(F)c1	binding, competition with immobilised ligand	1 µM	78%
COc1ccnn2ncc(-c3ccnc(N(C)C)n3)c12	binding	1 µM	91%
CC(C)(C)c1ccc(-c2nc(CBr)nn2-c2cccc(O)c2)cc1	cell-free assay, competition with immobilised ligand	10 µM	100%
CCN1CCN(Cc2ccc(C(=O)Nc3ccc(C)c(Oc4ccc5c(c4)CC(=O)N5)c3)cc2C(F)(F)F)CC1	binding, competition with immobilised ligand	1 µM	100%
CC(=O)C1=C(C)N(c2cccc(C(F)(F)F)c2)C(=O)N[C@@H]1c1ccc(C#N)nc1	cell-free assay, competition with immobilised ligand	1 µM	72.8%
CNC(=O)[C@@H]1CC[C@@H](n2c(-c3ccc4cnccc4c3)nc3ccc(C(=O)NCc4cccc(C(N)=O)c4)cc32)C1	binding, competition with immobilised ligand	1 µM	93%
O=C(NC[C@@H]1[C@H]2CN(C(=O)OCc3cc(C(F)(F)F)cc(C(F)(F)F)c3)C[C@@H]12)c1ccc2[nH]nnc2c1	cell-free assay, competition with immobilised ligand	1 µM	100%
CN(C)c1nccc(-c2cnc3ncccn23)n1	binding	1 µM	100%
O=C(c1ccc(Nc2ncc(Cl)c(-c3ccc(Cl)s3)n2)cc1)N1CCC(N2CCCC2)CC1	binding, competition with immobilised ligand	1 µM	7.2%
O=C(O)c1cc(-c2ccc(C3CCNCC3)cc2)c2ccc(-c3ccc(C(F)(F)F)cc3)cc2c1	cell-free assay, competition with immobilised ligand	1 µM	100%
O=C(c1ccc(Nc2ncc(Cl)c(-c3cc4ccccc4s3)n2)cc1)N1CCC(N2CCCC2)CC1	binding, competition with immobilised ligand	1 µM	1.6%
O=C(Nc1cccnn1)N1CCC(=Cc2cccc(Oc3ccc(C(F)(F)F)cn3)c2)CC1	cell-free assay, competition with immobilised ligand	1 µM	100%
